Test results: ChEMBL document CHEMBL2406967, “Contribution of Cage-Shaped Structure of Physalins to Their Mode of Action in Inhibition of NF-κB Activation” (ACS Med Chem Lett, 2013)
pIC50: −log10 of the molar value. Active and inactive are the calls of the source. The calls are words filed in the database; no cut-off is given here.

What was measured:
[1] = Inhibition of TNFalpha-induced NF-kappaB activation (unknown origin) expressed in human HeLa cells pretreated 30 mins before TNFalpha addition after 7 hrs by luciferase reporter gene assay; format: cell-based
Method in brief: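 HeLa cells stably transfected with an NF-κB reporter construct, stimulated with TNF-α; IC50 values are means of three independent experiments, with standard deviation.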

HeLa [2] = experiment: Inhibition of NF-kappaB (unknown origin) expressed in human HeLa cells assessed as inhibition of TNFalpha-induced p50 nuclear translocation pretreated 30 mins before TNFalpha addition measured after 15 mins by Western blot analysis
[3] = biological target: T1, NF-kappa-B inhibitor alpha (Homo sapiens) (UniProt P25963); experiment: Inhibition of TNFalpha-induced IkappaBalpha (unknown origin) degradation expressed in human HeLa cells at 50 uM pretreated […] before TNFalpha addition […] by ELISA; format: cell-based
T1 sequence (whole entry): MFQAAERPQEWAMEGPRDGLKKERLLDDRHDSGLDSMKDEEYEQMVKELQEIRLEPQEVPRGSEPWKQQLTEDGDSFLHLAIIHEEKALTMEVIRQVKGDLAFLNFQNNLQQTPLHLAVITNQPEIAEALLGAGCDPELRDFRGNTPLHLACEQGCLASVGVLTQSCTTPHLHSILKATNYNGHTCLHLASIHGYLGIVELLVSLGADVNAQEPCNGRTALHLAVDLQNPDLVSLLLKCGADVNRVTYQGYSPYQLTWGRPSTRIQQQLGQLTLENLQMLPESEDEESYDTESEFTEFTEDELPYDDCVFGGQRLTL

HeLa [4] = experiment: Inhibition of NF-kappaB (unknown origin) expressed in human HeLa cells assessed as inhibition of TNFalpha-induced RelA nuclear translocation pretreated 30 mins before TNFalpha addition measured after 15 mins by Western blot analysis
HeLa [5] = experiment: Ratio of IC50 for TNFalpha-induced NF-kappaB (unknown origin) activation expressed in human HeLa cells to IC50 for TNFalpha-induced IkappaBalpha (unknown origin) phosphorylation expressed in human HeLa cells; format: cell-based
HeLa [6] = experiment: Inhibition of NF-kappaB (unknown origin) expressed in human HeLa cells assessed as inhibition of TNFalpha-induced DNA binding of p50 pretreated 30 mins before TNFalpha addition measured after 30 mins by EMSA
HeLa [7] = experiment: Inhibition of NF-kappaB (unknown origin) expressed in human HeLa cells assessed as inhibition of TNFalpha-induced DNA binding of RelA pretreated 30 mins before TNFalpha addition measured after 30 mins by EMSA
HeLa [8] = experiment: Inhibition of NF-kappaB (unknown origin) expressed in human HeLa cells assessed as inhibition of TNFalpha-induced p50 nuclear translocation at 100 uM […] by Western blot analysis; format: cell-based
Method in brief: (§1)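 HeLa cells pretreated 30 min with a range of compound concentrations or DMSO, then stimulated with TNF-α (50 ng/mL) for 15 min. Cytoplasmic and nuclear fractions were immunoblotted for RelA and p50. Tubulin marked the cytoplasmic fraction and PARP the nuclear fraction.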

HeLa [9] = experiment: Inhibition of NF-kappaB (unknown origin) expressed in human HeLa cells assessed as inhibition of TNFalpha-induced RelA nuclear translocation at 100 uM […] by Western blot analysis; format: cell-based; method in brief: as §1

| SMILES | pIC50 [1] | inhibition [3] | further results |
| --- | --- | --- | --- |
| CC1=C(C)C(=O)O[C@@H]([C@](C)(O)C2=CC[C@@]3(O)[C@@H]4CC=C5CC=CC(=O)[C@]5(C)[C@H]4CC[C@]23C)C1 | 4.68 | – | – |
| CC1=C(C)C(=O)O[C@@H]([C@](C)(O)[C@H]2CC[C@@]3(O)[C@@H]4CC=C5CC=CC(=O)[C@]5(C)[C@H]4CC[C@]23C)C1 | 4.68 | – | – |
| C=C1C(=O)O[C@@H]2C[C@@]1(C)[C@@H]1C(=O)[C@]3(O)O[C@]14[C@@]2(C)OC(=O)[C@@]4(O)CC[C@H]1[C@H]3CC=C2CC=CC(=O)[C@@]21C | 5.18 | 0.8% | inhibition (HeLa [2]): Dose-dependent effect; inhibition (HeLa [4]): Dose-dependent effect |
| C[C@]12C(=O)C=CCC1=C[C@@H](O)[C@@H]1[C@@H]2CC[C@@]2(O)C(=O)O[C@@]3(C)[C@H]4C[C@]5(C)[C@@H](CO[C@@]16O[C@]23[C@H]5C6=O)C(=O)O4 | 4.94 | -3.8% | – |
| C[C@]12C(=O)C=CCC1=CC[C@@H]1[C@@H]2CC[C@]2(O)C(=O)O[C@@]3(C)[C@H]4C[C@@](C)([C@@H]5C(=O)[C@]1(O)O[C@@]532)[C@](C)(O)C(=O)O4 | < 4.30 | – | – |
| C[C@H]1C(=O)OC[C@H]1C[C@@H](O)[C@](C)(O)[C@]1(O)CC[C@@]2(O)[C@@H]3CC=C4CC=CC(=O)[C@]4(C)[C@H]3CC[C@]12C | 4.48 | – | – |
| C[C@H]1C(=O)OC[C@H]1C[C@@H](O)[C@](C)(O)[C@@]1(O)CC[C@@]2(O)[C@@H]3CC=C4CC=CC(=O)[C@]4(C)[C@H]3CC[C@]12C | 4.49 | – | – |
| C#C[C@]12O[C@H]3OC[C@H]4C(=O)O[C@H](C[C@@]4(C)[C@@H]1C3=O)[C@]2(C)O | 3.98 | – | – |
| C[C@@]12C[C@H]3OC(=O)[C@@H]1CO[C@@H]1O[C@@]4([C@H](O)C(=O)O[C@@]34C)[C@H]2C1=O | < 3.70 | – | – |
| CC(=O)O[C@@H]1C(=O)O[C@@]2(C)[C@H]3C[C@]4(C)[C@@H](CO[C@@H]5O[C@]12[C@H]4C5=O)C(=O)O3 | < 3.70 | – | – |
| C[C@@]12C[C@H]3OC(=O)[C@@H]1CO[C@@H]1O[C@@]4([C@H](OCc5ccccc5)C(=O)O[C@@]34C)[C@H]2C1=O | 4.36 | – | – |
| C=C1C(=O)O[C@@H]2C[C@@]1(C)[C@@H]1C(=O)[C@@H](O)O[C@@]13[C@H](OCc1ccccc1)C(=O)O[C@@]23C | 4.07 | – | – |
| C[C@@]12C[C@H]3OC(=O)[C@]1(O)CO[C@]14O[C@@]5([C@H]2C1=O)[C@@]3(C)OC(=O)[C@@]5(O)CC[C@H]1[C@H]4C[C@H]2O[C@]23CC=CC(=O)[C@]13C [25-HYDROXY PHYSALIN F] | 5.36 | 29% | Ratio IC50 (HeLa [5]): 10 |
| C[C@@]12C[C@H]3OC(=O)[C@]1(O)CO[C@]14O[C@@]5([C@H]2C1=O)[C@@]3(C)OC(=O)[C@@]5(O)CC[C@H]1[C@H]4C[C@@H]2O[C@@]23CC=CC(=O)[C@]13C [25-HYDROXY PHYSALIN J] | < 4.30 | – | – |
| C=C1C(=O)O[C@@H]2C[C@@]1(C)[C@@H]1C(=O)[C@]3(O)O[C@]14[C@@]2(C)OC(=O)[C@@]4(O)CC[C@H]1[C@H]3[C@H](O)C=C2CC=CC(=O)[C@@]21C [PHYSALIN A] | 4.64 | -3.4% | – |
| C[C@]12C(=O)C=CCC1=CC[C@@H]1[C@@H]2CC[C@]2(O)C(=O)O[C@@]3(C)[C@H]4C[C@]5(C)[C@@H](CO[C@@]16O[C@@]32[C@H]5C6=O)C(=O)O4 [PHYSALIN B] | 5.22 | 7% | inhibition (HeLa [2]): Dose-dependent effect; inhibition (HeLa [6]): Dose-dependent effect; inhibition (HeLa [7]): Dose-dependent effect; inhibition (HeLa [4]): Dose-dependent effect |
| C[C@@]12C[C@H]3OC(=O)[C@@H]1CO[C@]14O[C@]5([C@H]2C1=O)[C@@](O)(CC[C@H]1[C@H]4C[C@H]2O[C@]24CC=CC(=O)[C@]14C)C(=O)O[C@@]35C [PHYSALIN F] | 5.60 | 45.2% | Ratio IC50 (HeLa [5]): 10 |
| C[C@@]12C[C@H]3OC(=O)[C@@H]1CO[C@@]14O[C@]5(C2C1=O)[C@@](O)(CC[C@H]1[C@H]4C[C@@H]2O[C@@]24CC=CC(=O)[C@]14C)C(=O)O[C@@]35C [PHYSALIN J] | 4.44 | – | – |
| C[C@@H]1C(=O)O[C@@H]2C[C@@]1(C)[C@@H]1C(=O)[C@]3(O)O[C@]14[C@@]2(C)OC(=O)[C@@]4(O)CC[C@H]1[C@H]3[C@H](O)C=C2CC=CC(=O)[C@@]21C [PHYSALIN O] | < 4.30 | – | – |
| CC1=C(C)C(=O)O[C@@H]([C@](C)(O)[C@]2(O)CC[C@@]3(O)[C@@H]4C[C@H]5O[C@]56CC=CC(=O)[C@]6(C)[C@H]4CC[C@]23C)C1 [WITHANOLIDE E] | 6.01 | 46.8% | Ratio IC50 (HeLa [5]): 10 |
| CC1=C(C)C(=O)O[C@@H]([C@](C)(O)[C@]2(O)CC[C@@]3(O)[C@@H]4CC=C5CC=CC(=O)[C@]5(C)[C@H]4CC[C@]23C)C1 [WITHANOLIDE F] | 5.70 | – | inhibition (HeLa [6]): Dose-dependent effect; inhibition (HeLa [8]): Active; inhibition (HeLa [7]): Dose-dependent effect; inhibition (HeLa [9]): Active |
